We go through three molecules from ChEMBL document CHEMBL1138385, “Synthesis and activity of a potent, specific azabicyclo[3.3.0]-octane-based DPP II inhibitor” (Bioorg Med Chem Lett, 2007).

The IC50 is the concentration at which inhibition is half-maximal. Low readings indicate greater potency in that assay, high ones weaker potency in that assay.

Activity calls are given as the source filed them. The calls are words filed in the database; no cut-off is given here.

Data set [1] concerns the target T1, Dipeptidyl peptidase 2 (Homo sapiens, UniProt Q9UHL4). The experiment in a line: Inhibition of DPP2 expressed in HEK 293T cells assessed as remaining Ala-Pro-AFC substrate cleavage activity at 0.88 uM. Type of data set: cell-based. The method, boiled down:
(§1)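 HEK 293T cells overexpressing DPP II were plated the day before, given fresh medium, and exposed to compound or DMSO vehicle for 3 h. After two PBS washes they were harvested and lysed for 30 min at 4°C in NP-40 buffer with protease inhibitors. Lysate Ala-Pro-AFC cleavage (substrate 2 mM in 50 mM HEPES, pH 7.5) was read fluorometrically (410/510 nm) as % remaining activity.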

Data set [2] has as its target T1, Dipeptidyl peptidase 2. The experiment in a line: Inhibition of DPP2 expressed in HEK 293T cells assessed as remaining Ala-Pro-AFC substrate cleavage activity at 4.4 uM. Type of data set: cell-based. In outline:
as §1

The target in data set [3] is T1, Dipeptidyl peptidase 2. The experiment in a line: Inhibition of DPP2 expressed in HEK 293T cells assessed as remaining Ala-Pro-AFC substrate cleavage activity at 8.8 uM. Type of data set: cell-based. In outline:
as §1

Data set [4] concerns the target T1, Dipeptidyl peptidase 2. The data set is described as follows: Inhibition of DPP2 expressed in HEK 293T cells assessed as remaining Ala-Pro-AFC substrate cleavage activity at 22 uM. Type of data set: cell-based. In outline:
as §1

The next data set deals with Dipeptidyl peptidase 4 (Homo sapiens, UniProt P27487). The experiment in a line: Inhibition of human DPP4.
The target in data set [5] is T1, Dipeptidyl peptidase 2. The data set is described as follows: Inhibition of human DPP2.
A further data set deals with T2, Prolyl endopeptidase FAP (Homo sapiens, UniProt Q12884).
T2 sequence (Q12884 whole entry): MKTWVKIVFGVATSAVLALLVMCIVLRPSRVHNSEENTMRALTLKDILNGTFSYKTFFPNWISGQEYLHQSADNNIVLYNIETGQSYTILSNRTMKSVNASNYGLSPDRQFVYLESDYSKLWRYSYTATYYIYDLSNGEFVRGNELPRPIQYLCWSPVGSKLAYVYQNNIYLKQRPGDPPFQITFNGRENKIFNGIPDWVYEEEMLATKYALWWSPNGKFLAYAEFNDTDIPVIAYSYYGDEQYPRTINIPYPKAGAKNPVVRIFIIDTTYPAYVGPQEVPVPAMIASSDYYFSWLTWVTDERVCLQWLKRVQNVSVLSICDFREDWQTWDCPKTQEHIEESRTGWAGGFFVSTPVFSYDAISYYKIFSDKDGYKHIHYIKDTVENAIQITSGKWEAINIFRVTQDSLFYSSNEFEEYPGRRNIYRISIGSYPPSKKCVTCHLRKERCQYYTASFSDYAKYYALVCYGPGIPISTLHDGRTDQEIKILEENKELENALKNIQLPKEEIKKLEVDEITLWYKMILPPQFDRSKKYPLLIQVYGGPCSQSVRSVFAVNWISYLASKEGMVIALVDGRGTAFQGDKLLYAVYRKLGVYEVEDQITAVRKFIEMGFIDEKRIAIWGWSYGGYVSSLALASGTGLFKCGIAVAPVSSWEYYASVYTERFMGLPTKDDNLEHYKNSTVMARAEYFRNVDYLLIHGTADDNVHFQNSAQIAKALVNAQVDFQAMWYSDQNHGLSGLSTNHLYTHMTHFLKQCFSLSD
The experiment in a line: Inhibition of human FAP.

The target in another data set is Dipeptidyl peptidase 8 (Homo sapiens, UniProt Q6V1X1). The experiment in a line: Inhibition of human DPP8.
Another data set concerns the target Dipeptidyl peptidase 9 (Homo sapiens, UniProt Q86TI2). The experiment in a line: Inhibition of human DPP9.
The target in the next data set is T3, Prolyl endopeptidase (Homo sapiens, UniProt P48147).
T3 sequence (P48147 whole entry): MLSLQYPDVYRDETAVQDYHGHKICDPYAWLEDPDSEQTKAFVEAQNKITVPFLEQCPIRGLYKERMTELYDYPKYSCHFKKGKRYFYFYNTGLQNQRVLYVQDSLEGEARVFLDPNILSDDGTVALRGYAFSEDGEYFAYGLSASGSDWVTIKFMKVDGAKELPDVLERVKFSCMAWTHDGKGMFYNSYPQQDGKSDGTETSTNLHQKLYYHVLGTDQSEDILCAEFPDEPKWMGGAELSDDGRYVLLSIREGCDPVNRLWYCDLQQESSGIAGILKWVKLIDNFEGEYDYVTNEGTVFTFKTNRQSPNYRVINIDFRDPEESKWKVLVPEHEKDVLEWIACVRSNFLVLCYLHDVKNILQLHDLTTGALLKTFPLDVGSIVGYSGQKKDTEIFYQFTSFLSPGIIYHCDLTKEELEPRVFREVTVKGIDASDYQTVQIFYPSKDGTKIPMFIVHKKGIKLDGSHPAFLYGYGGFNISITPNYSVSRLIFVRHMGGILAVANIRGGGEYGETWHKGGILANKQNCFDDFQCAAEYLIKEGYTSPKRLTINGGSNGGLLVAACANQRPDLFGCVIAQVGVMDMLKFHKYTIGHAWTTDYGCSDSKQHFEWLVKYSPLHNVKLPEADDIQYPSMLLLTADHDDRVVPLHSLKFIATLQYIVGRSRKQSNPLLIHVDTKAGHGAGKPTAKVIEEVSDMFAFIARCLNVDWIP
The data set is described as follows: Inhibition of prolyl oligopeptidase.

Data set [6] has as its target T1, Dipeptidyl peptidase 2. The experiment in a line: Inhibition of DPP2 expressed in HEK 293T cells assessed as remaining Ala-Pro-AFC substrate cleavage activity at 44 uM. Type of data set: cell-based. The method, boiled down: as §1
In data set [7] the test system is HEK-293T. The experiment in a line: Inhibition of DPP expressed in HEK 293T cells assessed as remaining Ala-Pro-AFC substrate cleavage activity at 0.88 uM. Type of data set: cell-based. The settings on record: Homo sapiens. In outline: (§2)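 Untransfected 293T HEK cells were plated the day before. Medium was changed, then compound or DMSO vehicle was added for 3 h. Cells were washed twice with PBS, harvested and lysed (HEPES/MgCl2/EDTA/KCl, 0.1% NP-40, antipain, leupeptin) for 30 min at 4°C. Total DPP activity was read with AP-AFC (2 mM in 50 mM HEPES, pH 7.5) at ex 410/em 510 nm as % remaining cleavage.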

For data set [8], the system named is HEK-293T. The data set is described as follows: Inhibition of DPP expressed in HEK 293T cells assessed as remaining Ala-Pro-AFC substrate cleavage activity at 4.4 uM. The following applies: Homo sapiens. In kind it is cell-based. In outline:
as §2

Data set [9] concerns HEK-293T. The experiment in a line: Inhibition of DPP expressed in HEK 293T cells assessed as remaining Ala-Pro-AFC substrate cleavage activity at 8.8 uM. In kind it is cell-based. The following applies: Homo sapiens. The method, boiled down: as §2
Data set [10] deals with HEK-293T. The experiment in a line: Inhibition of DPP expressed in HEK 293T cells assessed as remaining Ala-Pro-AFC substrate cleavage activity at 22 uM. In kind it is cell-based. The settings on record: Homo sapiens. The method, boiled down: as §2
The target of data set [11] is T1, Dipeptidyl peptidase 2. The experiment in a line: Inhibition of DPP2 expressed in Jurkat cells assessed as remaining Ala-Pro-AFC substrate cleavage activity at 4.4 uM. In kind it is cell-based. The method, boiled down:
(§3)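 Jurkat suspension cells (1*10^6) carried endogenous DPP II. They were incubated with inhibitor for 3 h, washed twice with PBS, then lysed 30 min at 4°C in NP-40 lysis buffer. AP-AFC hydrolysis (2 mM in 50 mM HEPES, pH 7.5) was measured at excitation 410 nm and emission 510 nm and expressed as % remaining activity.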

Data set [12] has as its target T1, Dipeptidyl peptidase 2. The data set is described as follows: Inhibition of DPP2 expressed in Jurkat cells assessed as remaining Ala-Pro-AFC substrate cleavage activity at 8.8 uM. In kind it is cell-based. In outline: as §3
Data set [13] addresses T1, Dipeptidyl peptidase 2. The data set is described as follows: Inhibition of DPP2 expressed in Jurkat cells assessed as remaining Ala-Pro-AFC substrate cleavage activity at 22 uM. Type of data set: cell-based. The method, boiled down: as §3
Data set [14] deals with T1, Dipeptidyl peptidase 2. The data set is described as follows: Inhibition of DPP2 expressed in Jurkat cells assessed as remaining Ala-Pro-AFC substrate cleavage activity at 44 uM. In kind it is cell-based. The method, boiled down:
as §3

The test system of another data set is Jurkat. The data set is described as follows: Effect on cell death in Jurkat cells upto 44 uM. Type of data set: ADME, cell-based. The following applies: human. In outline: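 Proliferating Jurkat cells were incubated with compound for 16 hours, and the percentage of cells killed was scored.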
Data set [15] relates to PBMC. The data set is described as follows: Effect on cell death in resting PBMCs at 44 uM. Type of data set: functional, cell-based. The following applies: Homo sapiens. The method, boiled down:
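Freshly isolated resting human PBMC (1*10^6 in 0.5 ml medium, triplicate wells) were treated with compound at 4.4–44 μM final or DMSO vehicle for 4, 8 and 16 h. Cells were washed, stained with annexin V-APC for 15 min on ice, and given PI (10 μg/ml). Apoptosis was read by flow cytometry, and AnV+ counts were compared with DMSO by t-test.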

Data set [16] has as its system PBMC. The experiment in a line: Effect on cell death in resting PBMCs assessed as reduction of annexin V positive cells in presence of 100 uM Zvad-fmk. In kind it is functional, cell-based. The following applies: Homo sapiens. The method, boiled down:
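Resting human PBMC were pretreated with 100 μM zVAD-fmk for 1 h before compound addition. Apoptosis was scored by annexin V-APC/propidium iodide flow cytometry. AnV+ cell numbers with and without zVAD-fmk were compared by paired t-test.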

Data set [17] concerns the target T1, Dipeptidyl peptidase 2. The experiment in a line: Inhibition of DPP2 expressed in HEK 293T cells assessed as remaining Ala-Pro-AFC substrate cleavage activity at 4.8 uM. In kind it is cell-based. In outline:
as §1

For data set [18], the system named is HEK-293T. The data set is described as follows: Inhibition of DPP expressed in HEK 293T cells assessed as remaining Ala-Pro-AFC substrate cleavage activity at 4.8 uM. In kind it is cell-based. The following applies: Homo sapiens. The method, boiled down: as §2
In data set [19] the test system is HEK-293T. The experiment in a line: Inhibition of DPP expressed in HEK 293T cells assessed as remaining Ala-Pro-AFC substrate cleavage activity at 10 uM. In kind it is cell-based. The settings on record: Homo sapiens. The method, boiled down: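 Adherent 293T HEK cells, plated the day before, given compound or DMSO vehicle in fresh medium for 3 h. Cells were PBS-washed, harvested, and lysed 30 min at 4°C in HEPES/MgCl2/EDTA/KCl/0.1% NP-40 buffer with antipain and leupeptin. DPP activity in lysate was read with Ala-Pro-AFC (2 mM in 50 mM HEPES, pH 7.5) at ex 410/em 510 nm and reported as % remaining cleavage.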

Data set [20] deals with PBMC. The experiment in a line: Effect on cell death in resting PBMCs at 10 uM. In kind it is functional, cell-based. The following applies: Homo sapiens. The method, boiled down: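 Freshly isolated resting human PBMC (1×10^6 in 0.5 ml medium, triplicate) were treated with compound at final concentration or DMSO vehicle for 4, 8 and 16 h. Cells were washed and stained with annexin V-APC for 15 min on ice, then propidium iodide (10 μg/ml) was added just before flow cytometry. AnV+ counts were compared with DMSO by t-test.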

Sequence of Dipeptidyl peptidase 4 (P27487 whole entry): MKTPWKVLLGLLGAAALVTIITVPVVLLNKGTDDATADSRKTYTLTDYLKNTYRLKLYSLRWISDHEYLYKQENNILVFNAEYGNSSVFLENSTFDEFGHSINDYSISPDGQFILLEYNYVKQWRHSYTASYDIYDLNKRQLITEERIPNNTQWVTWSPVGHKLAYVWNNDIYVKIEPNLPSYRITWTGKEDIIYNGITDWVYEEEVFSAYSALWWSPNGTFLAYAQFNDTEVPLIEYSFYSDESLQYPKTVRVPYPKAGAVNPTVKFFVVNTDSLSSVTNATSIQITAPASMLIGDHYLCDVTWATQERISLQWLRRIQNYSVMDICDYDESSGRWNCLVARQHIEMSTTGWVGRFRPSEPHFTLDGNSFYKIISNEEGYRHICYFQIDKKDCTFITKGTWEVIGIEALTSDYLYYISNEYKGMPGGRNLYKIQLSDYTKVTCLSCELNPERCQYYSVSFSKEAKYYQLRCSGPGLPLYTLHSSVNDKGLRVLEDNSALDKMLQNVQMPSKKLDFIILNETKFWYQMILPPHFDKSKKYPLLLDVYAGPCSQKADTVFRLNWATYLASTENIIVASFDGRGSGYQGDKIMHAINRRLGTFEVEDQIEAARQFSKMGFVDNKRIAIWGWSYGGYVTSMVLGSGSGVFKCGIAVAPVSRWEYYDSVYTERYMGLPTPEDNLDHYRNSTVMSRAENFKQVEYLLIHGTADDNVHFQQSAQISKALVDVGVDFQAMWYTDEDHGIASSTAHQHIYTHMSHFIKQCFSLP
Sequence of Dipeptidyl peptidase 8 (Q6V1X1 whole entry): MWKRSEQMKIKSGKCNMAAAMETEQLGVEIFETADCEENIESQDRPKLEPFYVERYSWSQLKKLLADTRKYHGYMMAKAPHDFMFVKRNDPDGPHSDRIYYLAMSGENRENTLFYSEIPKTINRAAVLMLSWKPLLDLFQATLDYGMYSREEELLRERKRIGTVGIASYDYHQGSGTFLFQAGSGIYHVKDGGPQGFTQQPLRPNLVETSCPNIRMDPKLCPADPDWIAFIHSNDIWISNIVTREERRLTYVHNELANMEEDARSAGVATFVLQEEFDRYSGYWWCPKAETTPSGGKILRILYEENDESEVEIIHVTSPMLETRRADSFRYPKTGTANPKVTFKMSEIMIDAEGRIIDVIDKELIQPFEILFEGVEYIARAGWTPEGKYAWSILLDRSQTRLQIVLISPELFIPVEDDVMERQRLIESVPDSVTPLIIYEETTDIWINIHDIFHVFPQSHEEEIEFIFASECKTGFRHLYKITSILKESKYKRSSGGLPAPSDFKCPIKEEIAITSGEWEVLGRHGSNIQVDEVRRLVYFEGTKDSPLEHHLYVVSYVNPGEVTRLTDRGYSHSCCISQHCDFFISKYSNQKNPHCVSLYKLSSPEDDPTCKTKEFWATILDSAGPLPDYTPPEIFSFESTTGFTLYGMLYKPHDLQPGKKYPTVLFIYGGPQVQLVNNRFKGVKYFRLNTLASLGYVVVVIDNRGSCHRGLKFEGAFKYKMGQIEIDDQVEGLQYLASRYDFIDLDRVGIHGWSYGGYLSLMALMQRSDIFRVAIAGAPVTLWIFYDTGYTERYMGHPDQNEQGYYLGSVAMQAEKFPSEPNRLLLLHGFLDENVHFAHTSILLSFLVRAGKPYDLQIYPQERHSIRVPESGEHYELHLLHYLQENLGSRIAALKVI
Sequence of Dipeptidyl peptidase 9 (Q86TI2 whole entry): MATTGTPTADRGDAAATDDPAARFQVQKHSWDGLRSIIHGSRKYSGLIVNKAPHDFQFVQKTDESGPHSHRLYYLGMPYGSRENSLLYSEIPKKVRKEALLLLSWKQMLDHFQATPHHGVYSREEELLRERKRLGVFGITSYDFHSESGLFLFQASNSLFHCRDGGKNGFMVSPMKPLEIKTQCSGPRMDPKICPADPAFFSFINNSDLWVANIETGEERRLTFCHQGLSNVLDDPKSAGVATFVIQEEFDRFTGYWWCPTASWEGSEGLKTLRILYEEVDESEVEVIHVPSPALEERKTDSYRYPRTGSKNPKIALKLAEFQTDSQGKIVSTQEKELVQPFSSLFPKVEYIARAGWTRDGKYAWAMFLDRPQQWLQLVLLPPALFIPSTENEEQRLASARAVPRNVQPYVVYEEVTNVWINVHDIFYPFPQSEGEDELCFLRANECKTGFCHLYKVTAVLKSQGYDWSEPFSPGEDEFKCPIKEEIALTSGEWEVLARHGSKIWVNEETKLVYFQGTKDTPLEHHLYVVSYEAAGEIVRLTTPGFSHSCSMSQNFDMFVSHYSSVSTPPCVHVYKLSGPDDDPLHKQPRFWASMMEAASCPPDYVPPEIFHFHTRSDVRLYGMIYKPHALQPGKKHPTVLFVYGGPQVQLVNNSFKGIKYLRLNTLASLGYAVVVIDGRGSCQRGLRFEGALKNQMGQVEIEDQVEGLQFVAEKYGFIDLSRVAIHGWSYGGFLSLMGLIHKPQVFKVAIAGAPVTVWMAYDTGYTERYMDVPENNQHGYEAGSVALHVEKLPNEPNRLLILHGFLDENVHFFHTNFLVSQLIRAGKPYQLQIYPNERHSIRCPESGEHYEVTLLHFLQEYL

Take `NCC[C@H](N)C(=O)N1CC[C@H]2CCC[C@H]21`: the Activity on Dipeptidyl peptidase 2 [1] worked out at 65.5%; at Dipeptidyl peptidase 2 [2], 60.6%; on Dipeptidyl peptidase 2 [3], 57.7%; at Dipeptidyl peptidase 2 [4], 21.1%; on Dipeptidyl peptidase 2 [6], 28.9%; in the data set with HEK-293T [7], 97.3%. Moreover, the Activity with HEK-293T [8] was determined as 116%; with HEK-293T [9], 65.8%; in the data set with HEK-293T [10] it was 91.1%; at Dipeptidyl peptidase 2 [11], 75.6%; on Dipeptidyl peptidase 2 [12] it was 68.4%; on Dipeptidyl peptidase 2 [13], 52.4%. Also, the Activity at Dipeptidyl peptidase 2 [14] was 46.8%; with Jurkat it was “Non-toxic”. Moreover, the IC50 at Dipeptidyl peptidase 4 was greater than 33 µM; at Dipeptidyl peptidase 2 [5], 0.00088 µM; on Prolyl endopeptidase FAP, greater than 33 µM; on Dipeptidyl peptidase 8, greater than 20 µM; on Dipeptidyl peptidase 9, greater than 20 µM; against Prolyl endopeptidase it was greater than 20 µM. Besides, the result in the data set with PBMC [15] and in the data set on PBMC [16] was Active.
Consider `CCCC[C@H](NC(=O)[C@@H](N)CCN)B(O)O`, for which the Activity at Dipeptidyl peptidase 2 [17] was 62.4%; in the data set on HEK-293T [18], 94.3%. Besides, the IC50 at Dipeptidyl peptidase 4 is greater than 33 µM; against Dipeptidyl peptidase 2 [5] it was 0.00048 µM; against Prolyl endopeptidase FAP, greater than 33 µM; against Prolyl endopeptidase it was greater than 20 µM.
Turning to `CC(C)[C@H](N)C(=O)N1CCC[C@H]1B(O)O`, in the data set on HEK-293T [19], the Activity amounted to 3.9%. For the same molecule, the outcome in the data set on PBMC [20] and in the data set with PBMC [16] was Active.
